# Data as given in ChEMBL document CHEMBL5380787, “Optimized M24B Aminopeptidase Inhibitors for CARD8 Inflammasome Activation” (J Med Chem, 2023).
# Key:
# [1] = tested on: MV4-11; test: Cytotoxicity against CASP1 knockout human MV4-11 cells assessed as reduction in cell viability at 0.015 to 100 uM incubated for 24 hrs by celltiter-glo assay; type: functional; conditions: dose 0.015-100 µM
# Outline: (§1)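 MV4;11 cells (WT or CASP1−/−), grown in RPMI 1640 with 10% FBS at 37 °C, 5% CO2, plated 2000 cells/well, dosed by pintool across 100 μM to 15.2 nM in three-fold steps for 24 h. Viability by CellTiter-Glo luminescence after 2 min shaking and 10 min at 25 °C. IC50 as mean ± SEM of three biological replicates.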
# [2] = tested on: MV4-11; test: Cytotoxicity against human MV4-11 cells assessed as reduction in cell viability incubated for 24 hrs by celltiter-glo assay; type: functional, cell-based; conditions: MV4-11, 24 h; outline: as §1
# [3] = tested on: MV4-11; test: Cytotoxicity against human MV4-11 cells assessed as reduction in cell viability at 0.015 to 100 uM incubated for 24 hrs by celltiter-glo assay; type: functional; conditions: dose 0.015-100 µM; outline: as §1
# [4] = tested on: MV4-11; test: Cytotoxicity against human MV4-11 cells assessed as reduction in cell viability at 1 uM incubated for 24 hrs by celltiter-glo assay relative to control; type: functional
# Outline: (§2)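 Single-dose viability screen. MV4;11 or OCI-AML2 cells at 2000 cells/well were exposed to 1 μM compound for 24 h. Viability was read by CellTiter-Glo luminescence and expressed as percent inhibition. Values are means of three biological replicates.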
# [5] = tested on: OCI-AML2; test: Cytotoxicity against human OCI-AML2 cells assessed as reduction in cell viability at 1 uM incubated for 24 hrs by celltiter-glo assay relative to control; type: functional; outline: as §2
# [6] = biological target: T1, Xaa-Pro dipeptidase (Homo sapiens) (UniProt P12955); test: Inhibition of recombinant human PEPD using Ala-Pro as substrate assessed as alanine release by measuring increase in fluorescense signal at 1 uM by fluorescence based analysis relative to control
# T1 sequence (whole entry): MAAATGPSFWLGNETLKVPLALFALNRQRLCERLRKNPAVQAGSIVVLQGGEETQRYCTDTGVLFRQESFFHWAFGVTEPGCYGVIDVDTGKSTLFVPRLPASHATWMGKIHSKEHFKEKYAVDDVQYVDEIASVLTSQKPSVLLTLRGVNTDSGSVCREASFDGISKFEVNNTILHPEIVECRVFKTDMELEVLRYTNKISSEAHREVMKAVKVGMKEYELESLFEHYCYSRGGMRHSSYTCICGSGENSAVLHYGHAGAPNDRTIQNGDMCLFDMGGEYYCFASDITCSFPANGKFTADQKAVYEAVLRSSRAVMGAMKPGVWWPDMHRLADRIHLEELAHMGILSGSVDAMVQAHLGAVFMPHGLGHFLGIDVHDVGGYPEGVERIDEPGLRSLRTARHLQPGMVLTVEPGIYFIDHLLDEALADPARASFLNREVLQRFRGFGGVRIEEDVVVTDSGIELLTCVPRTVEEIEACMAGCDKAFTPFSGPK
# Outline: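 Recombinant human PEPD at 50 nM was incubated with Ala-Pro at 40 μM final and compound. Released alanine was detected by coupled alanine transaminase/pyruvate oxidase conversion to H2O2 and resorufin fluorescence (Ex/Em 535/587 nm) at 25 °C.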
# [7] = biological target: Xaa-Pro aminopeptidase 1 (Homo sapiens, UniProt Q9NQW7); test: Inhibition of 6-His tagged XPNPEP1 (unknown origin) expressed in Escherichia coli Rosetta DE3 cells using H-Lys(abz)-Pro-Pro-pNA as substrate at 20 uM incubated for 60 mins by fluorescence based analysis relative to control
# Outline: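 His6-tagged XPNPEP1 was expressed in E. coli Rosetta DE3 (IPTG, 16 h, 37 °C) and purified on TALON resin. Enzyme at 3.5 nM was exposed to compound, then H-Lys(abz)-Pro-Pro-pNA was added at 100 μM final. Fluorescence (Ex/Em 320/410) was followed for 60 min. Single-point inhibition used 20 μM; IC50 as mean ± SEM of three biological replicates.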
# [8] = tested on: MV4-11; test: Cytotoxicity against CASP1 knockout human MV4-11 cells assessed as reduction in cell viability incubated for 24 hrs by celltiter-glo assay; type: functional, cell-based; conditions: MV4-11, 24 h; outline: as §1
# [9] = biological target: T2, Xaa-Pro dipeptidase (Homo sapiens, UniProt P12955); test: Inhibition of recombinant human PEPD using Ala-Pro as substrate assessed as alanine release by measuring increase in fluorescense signal by fluorescence based analysis
# T2 sequence (P12955 whole entry): T1 sequence (whole entry)
# Sequence of Xaa-Pro aminopeptidase 1 (Q9NQW7 whole entry): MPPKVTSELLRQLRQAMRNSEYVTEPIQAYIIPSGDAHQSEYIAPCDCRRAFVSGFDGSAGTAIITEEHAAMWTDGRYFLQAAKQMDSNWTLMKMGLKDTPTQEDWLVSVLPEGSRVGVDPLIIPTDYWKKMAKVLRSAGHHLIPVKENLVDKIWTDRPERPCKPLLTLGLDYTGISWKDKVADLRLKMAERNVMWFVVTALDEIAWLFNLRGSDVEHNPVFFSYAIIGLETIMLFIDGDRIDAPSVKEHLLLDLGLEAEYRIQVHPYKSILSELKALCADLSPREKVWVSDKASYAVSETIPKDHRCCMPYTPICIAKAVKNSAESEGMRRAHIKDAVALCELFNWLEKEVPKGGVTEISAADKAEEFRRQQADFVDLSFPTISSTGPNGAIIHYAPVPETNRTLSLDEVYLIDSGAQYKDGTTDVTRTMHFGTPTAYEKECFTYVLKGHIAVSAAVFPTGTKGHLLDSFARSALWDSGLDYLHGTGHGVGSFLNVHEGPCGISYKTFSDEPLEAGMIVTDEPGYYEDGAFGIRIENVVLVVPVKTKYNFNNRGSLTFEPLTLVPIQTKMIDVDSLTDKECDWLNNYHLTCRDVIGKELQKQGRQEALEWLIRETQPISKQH
Compound,Activity [1],IC50 [2],Activity [3],further results
CC(C)CCNC(=O)[C@@H]1CCCN1C(=O)[C@@H](O)[C@H](N)CC(C)C,92%,15 µM,20%,
CONC(=O)[C@@H]1CCCN1C(=O)[C@@H](O)[C@H](N)CC(C)C,103%,> 100 µM,95%,
COC(=O)[C@@H]1CCCN1C(=O)[C@@H](O)[C@H](N)CCCCO,92%,> 100 µM,87%,
CC[C@H](C)[C@H](NC(=O)[C@@H]1CCCN1C(=O)[C@@H](O)[C@H](N)CC(C)C)C(=O)OC,,0.6 µM,,Activity [4]: 56%; Activity [5]: 42%; inhibition [6]: 48%; inhibition [7]: 68%; IC50 [8]: > 20 µM
CC(C)C[C@H](NC(=O)[C@@H]1CCCN1C(=O)[C@@H](O)[C@H](N)CC(C)C)C(=O)NCCc1ccc2ccccc2c1,,0.43 µM,,
CC(C)C[C@@H](N)[C@H](O)C(=O)N1CCCC1,85%,> 100 µM,91%,IC50 [9]: > 100 µM
CC(C)C[C@H](NC(=O)[C@@H]1CCCN1C(=O)[C@@H](O)[C@H](N)CC(C)C)C(=O)N(C)C,,8.2 µM,,
COC(=O)[C@@H]1CCCN1C(=O)[C@@H](O)[C@H](N)CC(C)(C)C,100%,> 100 µM,20%,
CC(C)C[C@H](NC(=O)[C@@H]1CCCN1C(=O)[C@@H](O)[C@H](N)CC(C)C)C(=O)N1CCC1,,> 100 µM,,
CC(C)C[C@H](NC(=O)[C@@H]1CCCN1C(=O)[C@@H](O)[C@H](N)CC(C)C)C(=O)NCCF,,3 µM,,
COC(=O)[C@@H]1C[C@H](F)CN1C(=O)[C@@H](O)[C@H](N)CC(C)C,94%,61 µM,32%,
COC(=O)[C@@H]1C[C@H](C)CN1C(=O)[C@@H](O)[C@H](N)CC(C)C,96%,5.6 µM,10%,
C[C@H](NC(=O)[C@@H]1CCCN1C(=O)[C@@H]1CCCN1C(=O)[C@@H](O)[C@H](N)Cc1ccccc1)C(N)=O,,> 20 µM,,IC50 [8]: > 20 µM
COC(=O)[C@H](CC(C)C)NC(=O)[C@@H](O)[C@H](N)CC(C)C,12%,19 µM,30%,
COC(=O)[C@@H]1CCCN1C(=O)[C@@H](O)[C@@H](N)c1cccs1,71%,10 µM,22%,
COC(=O)[C@@H]1CCCN1C(=O)[C@@H](O)[C@H](N)c1ccccc1,97%,15 µM,32%,
COC(=O)[C@H](C)NC(=O)[C@@H]1CCCN1C(=O)[C@@H]1CCCN1C(=O)[C@@H](O)[C@H](N)CC(C)C,,35 µM,,Activity [4]: 107%; Activity [5]: 95%; inhibition [6]: 96%; inhibition [7]: 23%; IC50 [8]: > 100 µM
CONC(=O)[C@H](CC(C)C)NC(=O)[C@@H]1CCCN1C(=O)[C@@H](O)[C@H](N)CC(C)C,,> 100 µM,,
COC(=O)[C@H](Cc1ccccc1)NC(=O)[C@@H]1CCCN1C(=O)[C@@H](O)[C@H](N)CC(C)C,,0.66 µM,,Activity [4]: 72%; Activity [5]: 42%; inhibition [6]: 43%; inhibition [7]: 81%; IC50 [8]: > 20 µM

Compound,Activity [1],IC50 [2],Activity [3],further results
CC(C)C[C@H](NC(=O)[C@@H]1CCCN1C(=O)[C@@H](O)[C@H](N)CC(C)C)C(N)=O,,> 100 µM,,
COC(=O)[C@@H]1C[C@H](O)CN1C(=O)[C@@H](O)[C@H](N)CC(C)C,102%,> 100 µM,99%,IC50 [9]: > 100 µM
CC(C)C[C@@H](N)[C@H](O)C(=O)N1CCC[C@H]1C(N)=O,96%,17 µM,35%,
COC(=O)[C@@H]1CC2(CC2)CN1C(=O)[C@@H](O)[C@H](N)CC(C)C,101%,8.1 µM,43%,
COC(=O)[C@H](Cc1ccccc1)NC(=O)[C@@H](O)[C@H](N)CC(C)C,7%,5.4 µM,8%,IC50 [9]: > 100 µM
COC(=O)[C@@H]1CCCN1C(=O)[C@@H](O)[C@H](N)C(C)C,104%,46 µM,23%,
CC(C)CCNC(=O)[C@H](CC(C)C)NC(=O)[C@@H]1CCCN1C(=O)[C@@H](O)[C@H](N)CC(C)C,,1 µM,,
COC(=O)[C@@H]1CCCN1C(=O)[C@@H](O)[C@H](N)Cc1ccccc1,97%,> 100 µM,73%,
COC(=O)[C@@H]1CCCN1C(=O)[C@@H](O)[C@H](N)C12CC3CC(CC(C3)C1)C2,98%,> 100 µM,83%,
CC(C)C[C@@H](N)[C@H](O)C(=O)N1CCC[C@H]1c1nnn[nH]1,95%,> 100 µM,85%,
COC(=O)[C@@H]1CCCN1C(=O)[C@@H](O)[C@H](N)c1ccc2ccoc2c1,85%,60 µM,44%,
CC(C)C[C@H](NC(=O)[C@@H]1CCCN1C(=O)[C@@H](O)[C@H](N)CC(C)C)C(=O)NS(=O)(=O)N(C)C,,> 100 µM,,
COC(=O)[C@@H]1CCCN1C(=O)[C@@H](O)[C@@H](N)c1ccco1,71%,14 µM,23%,
CC(C)C[C@H](NC(=O)[C@@H]1CCCN1C(=O)[C@@H](O)[C@H](N)CC(C)C)C(=O)NC(C)(C)C,,7.3 µM,,
COC(=O)[C@@H]1CCCN1C(=O)[C@@H](O)[C@H](N)C1CC1,102%,> 100 µM,85%,
COC(=O)[C@@H]1CCCN1C(=O)[C@@H](O)[C@H](N)CCC(F)(F)F,100%,> 100 µM,68%,
CC(C)C[C@@H](N)[C@H](O)C(=O)N1CCC[C@H]1CNS(C)(=O)=O,97%,> 100 µM,89%,IC50 [9]: > 100 µM
CCCC[C@@H](N)[C@H](O)C(=O)N1CCC[C@H]1C(=O)OC,98%,11 µM,20%,
CC(C)C[C@H](NC(=O)[C@@H]1CCCN1C(=O)[C@@H](O)[C@H](N)CC(C)C)C(=O)NCCc1ccc(-c2ccccc2)cc1,,0.65 µM,,
